According to ChEMBL document CHEMBL4354812, “N-Benzyl/Aryl Substituted Tryptanthrin as Dual Inhibitors of Indoleamine 2,3-Dioxygenase and Tryptophan 2,3-Dioxygenase” (J Med Chem, 2019):
Calls of active or inactive are those of the source. The calls are words filed in the database; no cut-off is given here.

How the values were obtained:
[1] = target: T1, Tryptophan 2,3-dioxygenase (Homo sapiens, UniProt P48775); test: Inhibition of human TDO transfected in HEK293 cells assessed as reduction in kynurenine production using L-tryptophan as substrate incubated for 12 hrs; assay type: cell-based
How it was run: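 U87 MG cells (hIDO2) or HEK293 cells (hTDO) were transiently transfected at 80% confluence, with empty vector as control. After 18 h, cells were seeded 2.5 × 10⁴/well in medium with 200 μM L-Trp. Compound serial dilutions were added after a further 6 h (IDO2) or 12 h (TDO). Reactions were stopped 24 h (IDO2) or 8 h (TDO) later with TCA, heated 65 °C 15 min, and Kyn read with DMAB at 492 nm. IC50 by nonlinear regression.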
Target sequence in this assay (P48775 whole entry): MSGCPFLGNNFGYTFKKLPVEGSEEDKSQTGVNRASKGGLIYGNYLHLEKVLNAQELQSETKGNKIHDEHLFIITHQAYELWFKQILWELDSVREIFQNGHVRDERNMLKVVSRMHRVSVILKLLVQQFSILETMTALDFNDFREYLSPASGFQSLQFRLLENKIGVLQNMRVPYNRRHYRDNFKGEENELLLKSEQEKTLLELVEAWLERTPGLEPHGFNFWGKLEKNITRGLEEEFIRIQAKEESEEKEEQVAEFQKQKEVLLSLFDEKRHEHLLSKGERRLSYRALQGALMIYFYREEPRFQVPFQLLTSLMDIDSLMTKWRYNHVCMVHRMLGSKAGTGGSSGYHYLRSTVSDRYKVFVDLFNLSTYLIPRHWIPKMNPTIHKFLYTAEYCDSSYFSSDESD

[2] = target: T2, Indoleamine 2,3-dioxygenase 2 (Homo sapiens) (UniProt Q6ZQW0); test: Binding affinity to human IDO2 assessed as change in spectral signal at 200 uM by CPMG NMR spectrometry analysis
T2 sequence (whole entry): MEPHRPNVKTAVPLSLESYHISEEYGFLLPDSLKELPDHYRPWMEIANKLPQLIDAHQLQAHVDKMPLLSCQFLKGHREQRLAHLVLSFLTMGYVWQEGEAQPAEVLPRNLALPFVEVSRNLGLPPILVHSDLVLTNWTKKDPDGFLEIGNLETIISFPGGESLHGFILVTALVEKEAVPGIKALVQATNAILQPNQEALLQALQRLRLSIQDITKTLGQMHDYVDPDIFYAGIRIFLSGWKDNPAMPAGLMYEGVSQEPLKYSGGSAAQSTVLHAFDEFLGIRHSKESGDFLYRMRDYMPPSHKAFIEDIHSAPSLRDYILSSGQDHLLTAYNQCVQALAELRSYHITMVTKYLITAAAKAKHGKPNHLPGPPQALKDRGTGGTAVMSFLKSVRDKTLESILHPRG

[3] = target: T1, Tryptophan 2,3-dioxygenase; test: Binding affinity to human TDO assessed as change in spectral signal at 200 uM by CPMG NMR spectrometry analysis
Target sequence in this assay (P48775 whole entry, looked up): as the sequence (P48775 whole entry) above

[4] = target: T2, Indoleamine 2,3-dioxygenase 2 (Homo sapiens); test: Binding affinity to human IDO2 at 200 uM by STD NMR spectrometry analysis
Homo sapiens [5] = species: Homo sapiens; test: Inhibition of IDO1/TDO in IFNgamma-treated human HeLa cells assessed as T cell proliferation at 40 nM measured after 2 days in presence of IL-2, anti-CD3 and IFN-gamma by CFSE dye based flow cytometry analysis (reference value: 11.7 %); design: scale not given: the % may be the effect or the level left
How it was run: (§1)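 CFSE-labelled human PBMC lymphocytes (1 × 10⁶/well) were cocultured with HeLa cells (2 × 10⁵/well), a 5:1 ratio, in 150 U/mL IL-2, 100 ng/mL anti-CD3 and 60 ng/mL IFN-γ. Compound was tested at 40 nM, 200 nM, 500 nM or 1 μM. Proliferation was read by flow cytometry after 2 days, three independent experiments.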

Homo sapiens [6] = species: Homo sapiens; test: Inhibition of IDO1/TDO in IFNgamma-treated human HeLa cells assessed as T cell proliferation at 200 nM measured after 2 days in presence of IL-2, anti-CD3 and IFN-gamma by CFSE dye based flow cytometry analysis (reference value: 11.7 %); design: scale not given: the % may be the effect or the level left; how it was run: as §1
Mus musculus [7] = test: (§2) In vivo inhibition of IDO1/2/TDO in C57BL/6 mouse assessed as decrease in LPS-stimulated kynurenine pathway by measuring increase in serum tryptophan level at 60 mg/kg, ig pretreated for 24 hrs with Escherichia coli LPS followed by compound treatment measured at 12 hrs post-treatment by HPLC analysis; assay type: functional, organism-based
How it was run: (§3)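 C57BL/6 mice were given ip saline or E. coli LPS 5 mg/kg. 24 h later they received ig 60 mg/kg compound or 0.5% CMC-Na. Blood was taken at 1, 6, 12, 24 and 30 h after dosing. Serum Trp and Kyn were measured by HPLC and the Kyn/Trp ratio calculated. n = 3–5 mice/group.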

Mus musculus [8] = test: as §2, with “24” for “12”; assay type: functional, organism-based; how it was run: as §3
Mus musculus [9] = test: as §2, with “decrease in ratio of kynurenine to tryptophan level” for “increase”, “serum” for “serum tryptophan level”, “24” for “12”; assay type: functional, organism-based; how it was run: as §3
Mus musculus [10] = test: In vivo inhibition of IDO1/2/TDO in C57BL/6 mouse assessed as decrease in LPS-stimulated kynurenine pathway by measuring effect on kynurenine level at 60 mg/kg, ig pretreated for 24 hrs with Escherichia coli LPS followed by compound treatment measured at 1 to 30 hrs post-treatment by HPLC analysis; assay type: functional, organism-based; how it was run: as §3
[11] = system: Lewis lung carcinoma cell line; test: Antitumor activity against mouse LLC cells implanted in C57BL/6 mouse assessed as reduction in tumor weight at 45 mg/kg, po qd administered for 2 weeks and measured post-treatment; assay type: functional, organism-based
How it was run: (§4)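 Tumor cells (LLC, or H22 ascites cells after two intraperitoneal passages in Kunming mice) injected sc into the right forelimb at 2 × 10⁶ per mouse, in female 6–8-week C57BL/6 or Kunming mice. Oral dosing once daily began at 5 mm tumor diameter and continued 2 weeks. Vehicle was 0.5% CMC-Na. Volume was read by caliper every 2 days as long × short²/2. Tumors were weighed at sacrifice. n = 9–10/group.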

[12] = system: Lewis lung carcinoma cell line; test: Antitumor activity against mouse LLC cells implanted in C57BL/6 mouse assessed as reduction in tumor volume at 45 mg/kg, po qd administered for 2 weeks and measured at 2 days interval during compound dosing relative to control; assay type: functional; design: scale not given: the % may be the effect or the level left; how it was run: as §4
[13] = system: Lewis lung carcinoma cell line; test: Antitumor activity against mouse LLC cells implanted in C57BL/6 mouse assessed as tumor regression at 45 mg/kg, po qd administered for 2 weeks and measured post-treatment; assay type: functional, organism-based; how it was run: as §4
H22 [14] = test: Antitumor activity against mouse H22 cells implanted in Kunming mouse assessed as reduction in tumor volume at 45 mg/kg, po qd administered for 2 weeks and measured at 2 days interval during compound dosing relative to control; assay type: functional; design: scale not given: the % may be the effect or the level left; how it was run: as §4
H22 [15] = test: Antitumor activity against mouse H22 cells implanted in Kunming mouse assessed as reduction in tumor weight at 45 mg/kg, po qd administered for 2 weeks and measured post-treatment relative to control; assay type: functional; design: scale not given: the % may be the effect or the level left; how it was run: as §4
Mus musculus [16] = test: In vivo blockade of kynurenine pathway in C57BL/6 mouse implanted with mouse LLC cells assessed as decrease in kynurenine/tryptophan ratio in tumor at 45 mg/kg, po qd for 2 weeks by LC-MS analysis; assay type: functional, organism-based
How it was run: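 LLC tumor-bearing C57BL/6 mice received oral dosing once daily in 0.5% CMC-Na for 2 weeks. Tumors were dissected and Trp and Kyn measured by LC–MS on a C18 column with acetonitrile/0.1% formic acid gradient (5–80%), positive ion mode, m/z 205 (Trp) and 209 (Kyn), metronidazole internal standard. Kyn/Trp ratio calculated. n = 4–6/group.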

Mus musculus [17] = test: In vivo blockade of kynurenine pathway in Kunming mouse implanted with mouse H22 cells assessed as decrease in kynurenine level in serum at 45 mg/kg, po qd for 2 weeks by HPLC analysis; assay type: functional, organism-based
How it was run: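 H22 tumor-bearing Kunming mice received oral dosing once daily in 0.5% CMC-Na for 2 weeks. Serum Trp and Kyn were measured by HPLC on a C18 column with 15 mM sodium acetate (pH 3.6) containing 4% acetonitrile, UV detection at 280 and 360 nm. Kyn/Trp ratio calculated. n = 9–10/group.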

## CN1CCN(Cc2ccc3nc4n(c(=O)c3c2)-c2ccc(F)cc2C4=O)CC1
[1]
  IC50: 90 nM
[2]
  Activity: Active
[3]
  Activity: Active
[4]
  Activity: Active
Homo sapiens [5]
  Activity: 37.2%
Homo sapiens [6]
  Activity: 39.8%
Mus musculus [7]
  inhibition: Active
Mus musculus [8]
  inhibition: Active
Mus musculus [9]
  inhibition: Active
Mus musculus [10]
  inhibition: inactive
[11]
  Activity: Active
[12]
  Activity: 56.2%
[13]
  Activity: inactive
H22 [14]
  Activity: 47.3%
H22 [15]
  Activity: 55.4%
Mus musculus [16]
  Activity: Active
Mus musculus [17]
  Activity: Active
